Results taken from ChEMBL document CHEMBL4706681, “New 2-Pyrazoline and Hydrazone Derivatives as Potent and Selective Monoamine Oxidase A Inhibitors” (J Med Chem, 2021).
Active and inactive are the calls of the source. The calls are words filed in the database; no cut-off is given here.

System: not listed separately
Experiment: Ex vivo inhibition of MAOA in CD1 mouse brain homogenates assessed as assessed as inhibition of 5-HT deamination by measuring 5-HIAA metabolite levels at 30 mg/kg, po administered as single acute dose via gavage and measured after 1 hr by HPLC analysis (reference value: 0.28 +/- 0.011 ug/g)
Format: functional
Conditions: not given

SMILES	Activity [µg/g]
COc1ccc(C2CC(c3ccccc3)=NN2C(=O)Cn2c(=O)oc3ccccc32)cc1OC (configuration not stated)	0.32

System: not listed separately
Experiment: Cytotoxicity against human HepG2 cells assessed as cell viability at 15 uM incubated for 2 hrs by MTT assay relative to control
Format: cell-based
Conditions: read-out: Activity
Procedure, shortened: (§1)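 HepG2 human hepatoma cells; viability read by MTT assay, with 0.1% DMSO as vehicle control. Viability given as % of control, mean ± SEM (n = 3); p < 0.05 taken as significant.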

SMILES	viability at 2 h, 15 µM [%]
COc1ccc(C2CC(c3ccccc3)=NN2C(=O)Cn2c(=O)oc3ccccc32)cc1OC (configuration not stated)	88.2

System: not listed separately
Experiment: Selectivity index, ratio of Ki for inhibition of recombinant human MAO-A to Ki for inhibition of recombinant human MAO-B using p-tyramine as substrate
Conditions: not given

SMILES	Ratio Ki
COc1ccc(C2CC(c3ccccc3)=NN2C(=O)Cn2c(=O)oc3ccccc32)cc1OC (configuration not stated)	4.55 10^-5No_unit

System: not listed separately
Experiment: Ex vivo inhibition of MAOA in CD1 mouse brain homogenates assessed as dopamine levels at 30 mg/kg, po administered as single acute dose via gavage and measured after 1 hr by ELISA kit method (reference value: 7.08 +/- 0.58 ug/g)
Format: functional
Conditions: not given

SMILES	Activity [µg/g]
COc1ccc(C2CC(c3ccccc3)=NN2C(=O)Cn2c(=O)oc3ccccc32)cc1OC (configuration not stated)	7.08

System: not listed separately
Experiment: Cytotoxicity against human HepG2 cells assessed as cell viability at 7.5 uM incubated for 2 hrs by MTT assay relative to control
Format: cell-based
Conditions: read-out: Activity
Procedure, shortened: as §1

SMILES	viability at 2 h, 7.5 µM [%]
COc1ccc(C2CC(c3ccccc3)=NN2C(=O)Cn2c(=O)oc3ccccc32)cc1OC (configuration not stated)	90.4

System: not listed separately
Experiment: Ex vivo inhibition of MAOA in CD1 mouse brain homogenates assessed as 5-HT levels at 30 mg/kg, po administered as single acute dose via gavage and measured after 1 hr by ELISA kit method (reference value: 0.80 +/- 0.006 ug/g)
Format: functional
Conditions: not given

SMILES	Activity [µg/g]
COc1ccc(C2CC(c3ccccc3)=NN2C(=O)Cn2c(=O)oc3ccccc32)cc1OC (configuration not stated)	0.91

Biological target: T1, Amine oxidase [flavin-containing] B (Homo sapiens, UniProt P27338)
T1 sequence (P27338 whole entry): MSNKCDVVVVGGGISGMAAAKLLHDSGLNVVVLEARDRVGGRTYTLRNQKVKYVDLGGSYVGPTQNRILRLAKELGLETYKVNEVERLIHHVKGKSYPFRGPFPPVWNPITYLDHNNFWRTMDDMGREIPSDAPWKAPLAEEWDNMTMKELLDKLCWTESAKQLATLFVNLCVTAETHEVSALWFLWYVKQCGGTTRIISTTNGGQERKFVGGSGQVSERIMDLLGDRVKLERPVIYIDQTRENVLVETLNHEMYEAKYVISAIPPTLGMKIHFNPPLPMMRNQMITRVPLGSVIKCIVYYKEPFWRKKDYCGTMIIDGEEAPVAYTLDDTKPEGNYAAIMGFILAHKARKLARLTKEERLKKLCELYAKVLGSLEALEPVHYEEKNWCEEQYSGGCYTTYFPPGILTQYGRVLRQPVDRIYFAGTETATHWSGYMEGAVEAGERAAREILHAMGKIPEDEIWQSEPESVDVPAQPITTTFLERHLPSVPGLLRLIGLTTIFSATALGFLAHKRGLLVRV
Experiment: Inhibition of recombinant human MAO-B expressed in baculovirus infected BTI insect cells using p-tyramine as substrate incubated for 30 mins by Amplex red reagent based fluorescence analysis
Format: cell-based
Conditions: not given

SMILES	Ki [µM]
COc1ccc(C2CC(c3ccccc3)=NN2C(=O)Cn2c(=O)oc3ccccc32)cc1OC (configuration not stated)	20

Biological target: T1, Amine oxidase [flavin-containing] B
Experiment: Reversible inhibition of human MAO-B assessed as residual enzyme activity at 4 fold IC50 incubated for 15 mins and measured 24 hrs post dialysis relative to control
Conditions: 24.25 h, time 1455 min
Procedure, shortened: (§2)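 Dialysed (MWCO 12 000) at 4 °C for 24 h against 100 mM potassium phosphate pH 7.4, 5% sucrose, buffer changed twice. Dialysed and undialysed mixtures assayed together; residual activity from triplicates.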

SMILES	Activity [%]
COc1ccc(C2CC(c3ccccc3)=NN2C(=O)Cn2c(=O)oc3ccccc32)cc1OC (configuration not stated)	94.8

Biological target: T1, Amine oxidase [flavin-containing] B
Experiment: Reversible inhibition of human MAO-B assessed as residual enzyme activity at 4 fold IC50 incubated for 15 mins and measured before dialysis relative to control
Conditions: not given
Procedure, shortened: as §2

SMILES	Activity [%]
COc1ccc(C2CC(c3ccccc3)=NN2C(=O)Cn2c(=O)oc3ccccc32)cc1OC (configuration not stated)	78.9

System: Mus musculus
Experiment: Antidepressant-like activity in CD1 mouse assessed as reduction in immobility time at 30 mg/kg, po administered via gavage for 7 days and measured 1 h post last dose by Porsolt-forced swim test
Format: functional, organism-based
Conditions: time 7.0 day
Procedure, shortened: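 Male albino CD-1 mice (20–25 g), 12 h light/dark, food and water ad libitum. Dosed by oral gavage once daily for 7 days in 200 μL 0.5% CMC; vehicle-only controls. […] Forced swim test run 1 h after the last dose. Immobility scored every 60 s over 6 min; n = 8–12.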

SMILES	Activity
COc1ccc(C2CC(c3ccccc3)=NN2C(=O)Cn2c(=O)oc3ccccc32)cc1OC (configuration not stated)	Active

System: not listed separately
Experiment: Ex vivo inhibition of MAOA in CD1 mouse brain homogenates assessed as assessed as inhibition of dopamine deamination by measuring DOPAC metabolite levels at 30 mg/kg, po administered as single acute dose via gavage and measured after 1 hr by HPLC analysis (reference value: 1.22 +/- 0.2 ug/g)
Format: functional
Conditions: not given

SMILES	Activity [µg/g]
COc1ccc(C2CC(c3ccccc3)=NN2C(=O)Cn2c(=O)oc3ccccc32)cc1OC (configuration not stated)	1.23

System: not listed separately
Experiment: Cytotoxicity against human HepG2 cells assessed as cell viability at 30 uM incubated for 2 hrs by MTT assay relative to control
Format: cell-based
Conditions: read-out: Activity
Procedure, shortened: as §1

SMILES	viability at 2 h, 30 µM [%]
COc1ccc(C2CC(c3ccccc3)=NN2C(=O)Cn2c(=O)oc3ccccc32)cc1OC (configuration not stated)	85.3

System: not listed separately
Experiment: Permeability of compound in PBS/EtOH buffer (70:30) at 25 ug/ml incubated for 16 hrs by UV plate reader based PAMPA-BBB
Conditions: not given

SMILES	Papp at 16 h, 25 ug/ml [×10⁻⁶ cm/s]
COc1ccc(C2CC(c3ccccc3)=NN2C(=O)Cn2c(=O)oc3ccccc32)cc1OC (configuration not stated)	9.44

System: not listed separately
Experiment: Ex vivo inhibition of MAOA in CD1 mouse brain homogenates assessed as MAOA level at 30 mg/kg, po administered as subchronic dose via gavage for 7 days and measured 1 hr post last dose by monoamine oxidase assay (reference value: 0.40 +/- 0.005 nmol/min/mg)
Format: functional
Conditions: time 7 day

SMILES	Activity [nmol/min/mg]
COc1ccc(C2CC(c3ccccc3)=NN2C(=O)Cn2c(=O)oc3ccccc32)cc1OC (configuration not stated)	0.27

System: not listed separately
Experiment: Ex vivo inhibition of MAOA in CD1 mouse brain homogenates assessed as 5-HT levels at 30 mg/kg, po administered as subchronic dose via gavage for 7 days and measured 1 hr post last dose by ELISA kit method (reference value: 0.78 +/- 0.01 ug/g)
Format: functional
Conditions: time 7 day

SMILES	Activity [µg/g]
COc1ccc(C2CC(c3ccccc3)=NN2C(=O)Cn2c(=O)oc3ccccc32)cc1OC (configuration not stated)	1.04

Biological target: T2, Amine oxidase [flavin-containing] A (Homo sapiens, UniProt P21397)
T2 sequence (P21397 whole entry): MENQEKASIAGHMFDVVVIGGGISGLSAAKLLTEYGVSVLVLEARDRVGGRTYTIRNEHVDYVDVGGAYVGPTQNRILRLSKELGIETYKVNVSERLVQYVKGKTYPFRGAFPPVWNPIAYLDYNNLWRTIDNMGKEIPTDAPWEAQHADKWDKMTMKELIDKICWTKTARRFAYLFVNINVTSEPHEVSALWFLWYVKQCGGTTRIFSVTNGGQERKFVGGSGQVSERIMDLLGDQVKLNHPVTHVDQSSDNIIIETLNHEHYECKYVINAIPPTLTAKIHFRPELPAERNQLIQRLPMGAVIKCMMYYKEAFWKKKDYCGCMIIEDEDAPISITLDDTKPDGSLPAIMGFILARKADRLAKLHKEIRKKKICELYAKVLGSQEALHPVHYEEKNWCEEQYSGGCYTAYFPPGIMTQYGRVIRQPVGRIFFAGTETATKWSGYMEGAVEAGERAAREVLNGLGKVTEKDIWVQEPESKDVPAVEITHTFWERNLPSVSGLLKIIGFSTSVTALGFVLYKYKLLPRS
Experiment: Reversible inhibition of human MAO-A assessed as residual enzyme activity at 4 fold IC50 incubated for 15 mins and measured before dialysis by dialysis method relative to control
Conditions: not given
Procedure, shortened: as §2

SMILES	Activity [%]
COc1ccc(C2CC(c3ccccc3)=NN2C(=O)Cn2c(=O)oc3ccccc32)cc1OC (configuration not stated)	23.11

Biological target: T2, Amine oxidase [flavin-containing] A
Experiment: Reversible inhibition of human MAO-A assessed as residual enzyme activity at 4 fold IC50 incubated for 15 mins and measured 24 hrs post dialysis by dialysis method relative to control
Conditions: 24.25 h, time 1455 min
Procedure, shortened: as §2

SMILES	Activity [%]
COc1ccc(C2CC(c3ccccc3)=NN2C(=O)Cn2c(=O)oc3ccccc32)cc1OC (configuration not stated)	94

Biological target: T2, Amine oxidase [flavin-containing] A
Experiment: Inhibition of recombinant human MAO-A expressed in baculovirus infected BTI insect cells using p-tyramine as substrate incubated for 30 mins by Amplex red reagent based fluorescence analysis
Conditions: not given

SMILES	Ki [µM]
COc1ccc(C2CC(c3ccccc3)=NN2C(=O)Cn2c(=O)oc3ccccc32)cc1OC (configuration not stated)	0.009

System: not listed separately
Experiment: Ex vivo inhibition of MAOA in CD1 mouse brain homogenates assessed as MAOA level at 30 mg/kg, po administered as single acute dose via gavage and measured after 1 hr by monoamine oxidase assay (reference value: 0.40 +/- 0.012 nmol/min/mg)
Format: functional
Conditions: not given

SMILES	Activity [nmol/min/mg]
COc1ccc(C2CC(c3ccccc3)=NN2C(=O)Cn2c(=O)oc3ccccc32)cc1OC (configuration not stated)	0.28

System: not listed separately
Experiment: Ex vivo inhibition of MAOA in CD1 mouse brain homogenates assessed as inhibition of 5-HT deamination by measuring 5-HIAA metabolite levels by using at 30 mg/kg, po administered as subchronic dose via gavage for 7 days and measured 1 hr post last dose by HPLC analysis (reference value: 0.18 +/- 0.01 ug/g)
Format: functional
Conditions: time 7 day

SMILES	Activity [µg/g]
COc1ccc(C2CC(c3ccccc3)=NN2C(=O)Cn2c(=O)oc3ccccc32)cc1OC (configuration not stated)	0.24

System: not listed separately
Experiment: Effect on locomotor activity in CD1 mouse assessed as total distance traveled at 30 mg/kg, po administered via gavage for 7 days by open field test
Format: ADME, organism-based
Conditions: in vivo, 168 h, time 7 day
Procedure, shortened: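 Each mouse placed in the centre of a 50 × 50 × 30 cm black box and video-tracked; total distance travelled over 5 min; n = 8–10.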

SMILES	Activity
COc1ccc(C2CC(c3ccccc3)=NN2C(=O)Cn2c(=O)oc3ccccc32)cc1OC (configuration not stated)	Non-Toxic

System: Mus musculus
Experiment: Antidepressant-like activity in CD1 mouse assessed as reduction in immobility time at 30 mg/kg, po administered via gavage as single dose measured after 1 hr by Porsolt-forced swim test
Format: functional, organism-based
Conditions: not given

SMILES	Activity
COc1ccc(C2CC(c3ccccc3)=NN2C(=O)Cn2c(=O)oc3ccccc32)cc1OC (configuration not stated)	inactive
